The target in assay [1] is T1, Glycogen phosphorylase, liver form (Homo sapiens, UniProt P06737).
T1 sequence (P06737 whole entry): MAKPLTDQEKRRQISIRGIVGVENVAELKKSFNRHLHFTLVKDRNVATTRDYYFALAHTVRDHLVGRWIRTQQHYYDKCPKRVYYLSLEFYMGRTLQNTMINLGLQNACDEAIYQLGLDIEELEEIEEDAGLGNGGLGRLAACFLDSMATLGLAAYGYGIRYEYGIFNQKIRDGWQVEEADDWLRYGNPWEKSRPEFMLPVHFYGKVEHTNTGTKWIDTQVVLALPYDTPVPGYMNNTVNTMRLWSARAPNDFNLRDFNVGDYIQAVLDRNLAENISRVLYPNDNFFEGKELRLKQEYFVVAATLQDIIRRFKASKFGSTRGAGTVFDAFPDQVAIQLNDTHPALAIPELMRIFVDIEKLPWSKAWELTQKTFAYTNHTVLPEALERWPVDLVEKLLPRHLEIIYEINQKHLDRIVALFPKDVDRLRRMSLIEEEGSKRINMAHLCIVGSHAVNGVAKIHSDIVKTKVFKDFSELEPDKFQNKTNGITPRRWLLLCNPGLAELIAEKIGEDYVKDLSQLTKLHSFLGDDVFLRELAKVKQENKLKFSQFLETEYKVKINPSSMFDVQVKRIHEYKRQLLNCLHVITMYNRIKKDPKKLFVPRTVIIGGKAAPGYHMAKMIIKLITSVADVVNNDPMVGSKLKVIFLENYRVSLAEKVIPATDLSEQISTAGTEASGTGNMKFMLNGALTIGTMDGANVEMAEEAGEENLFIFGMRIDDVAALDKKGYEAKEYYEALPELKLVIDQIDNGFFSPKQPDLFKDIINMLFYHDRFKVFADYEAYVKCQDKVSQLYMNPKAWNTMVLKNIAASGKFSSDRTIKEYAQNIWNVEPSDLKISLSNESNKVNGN
Put plainly: Inhibition of human liver glycogen phosphorylase a in absence of glucose.

The target of assay [2] is T1, Glycogen phosphorylase, liver form. Put plainly: Inhibition of human liver glycogen phosphorylase a in presence of glucose. A digest of the protocol: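 Recombinant human liver GPa assayed in the forward direction by NADPH formation, coupled through phosphoglucomutase (77 U/L) and glucose-6-phosphate dehydrogenase (385 U/L). Conditions: pH 6.8 phosphate buffer with 45 mM KH2PO4, β-NADP, glucose 1,6-bisphosphate, 0.24% glycogen and 10.85 mM glucose. Compounds were added in DMSO before the enzyme; DMSO served as blank and caffeine as positive control. Enzyme addition started the reaction; IC50 was derived by logistic regression.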

Assay [3] deals with T2, Glycogen phosphorylase, liver form (Homo sapiens) (UniProt P06737).
T2 sequence (whole entry): T1 sequence (P06737 whole entry)
Put plainly: Inhibition of human liver glycogen phosphorylase a in absence of glucose at 10 uM.

From ChEMBL document CHEMBL1151794, “Synthesis and pharmacological evaluation of bis-3-(3,4-dichlorophenyl)acrylamide derivatives as glycogen phosphorylase inhibitors” (Bioorg Med Chem, 2008) come the findings set out here.

`O=C(/C=C/c1ccc(Cl)c(Cl)c1)NCCCCNC(=O)/C=C/c1ccc(Cl)c(Cl)c1`: the IC50 in assay [1] was determined as 0.42 µM; in assay [2], 0.043 µM. As for `O=C(/C=C/c1ccc(Cl)c(Cl)c1)NCCCCCCNC(=O)/C=C/c1ccc(Cl)c(Cl)c1`, 18 µM corresponded to half-maximal inhibition in assay [1] (IC50). As for `O=C(/C=C/c1ccc(Cl)c(Cl)c1)NCCCCCNC(=O)/C=C/c1ccc(Cl)c(Cl)c1`, the figures for the 50% inhibitory concentration (IC50) in assay [1] and in assay [2] were 0.26 µM and 0.023 µM, respectively. As to `O=C(/C=C/c1ccc(Cl)c(Cl)c1)NCCCNC(=O)/C=C/c1ccc(Cl)c(Cl)c1`, the IC50 in assay [1] was determined as 55 µM. Turning to `CCCNC(=O)/C=C/c1ccc(Cl)c(Cl)c1`, the inhibition in assay [3] is 0%.

`O=C(/C=C/c1ccc(Cl)c(Cl)c1)NCCNCCNC(=O)/C=C/c1ccc(Cl)c(Cl)c1`: the inhibition in assay [3] worked out at 51%.

Regarding `O=C(/C=C/c1ccc(Cl)c(Cl)c1)NCC[S+]([O-])CCNC(=O)/C=C/c1ccc(Cl)c(Cl)c1`, the IC50 worked out at 0.31 µM in assay [1] and 0.026 µM in assay [2]. `O=C(/C=C/c1ccc(Cl)c(Cl)c1)NCCOCCNC(=O)/C=C/c1ccc(Cl)c(Cl)c1`: the figures for the IC50 in assay [1] and in assay [2] were 0.43 µM and 0.026 µM, respectively. Turning to `O=C(/C=C/c1ccc(Cl)c(Cl)c1)NCCCCCCCCNC(=O)/C=C/c1ccc(Cl)c(Cl)c1`, the IC50 in assay [1] is 33 µM.

`O=C(CCc1ccc(Cl)c(Cl)c1)NCCCCCNC(=O)CCc1ccc(Cl)c(Cl)c1` showed an IC50 in assay [1] of 45 µM. With `O=C(/C=C/c1ccc(Cl)c(Cl)c1)NCCSCCNC(=O)/C=C/c1ccc(Cl)c(Cl)c1`, the IC50 came out at 0.45 µM in assay [1] and 0.012 µM in assay [2]. In assay [3], `O=C(/C=C\c1ccc(Cl)c(Cl)c1)NCCCCCNC(=O)/C=C\c1ccc(Cl)c(Cl)c1` registered an inhibition of 36%. In turn, `O=C(C#Cc1ccc(Cl)c(Cl)c1)NCCCCCNC(=O)C#Cc1ccc(Cl)c(Cl)c1` came in with an IC50 in assay [1] of 59 µM.

The molecule `CC(C)(C)OC(=O)N(CCNC(=O)/C=C/c1ccc(Cl)c(Cl)c1)CCNC(=O)/C=C/c1ccc(Cl)c(Cl)c1` had an inhibition in assay [3] of 48%.

Turning to `O=C(/C=C/c1ccc(Cl)c(Cl)c1)NCCCCCCCNC(=O)/C=C/c1ccc(Cl)c(Cl)c1`, 11 µM corresponded to half-maximal inhibition in assay [1] (IC50). The same measure, in the same setting: the value for `O=C(/C=C/c1ccc(Cl)c(Cl)c1)NCCS(=O)(=O)CCNC(=O)/C=C/c1ccc(Cl)c(Cl)c1` was 1.5 µM; that for `O=C(/C=C/c1ccc(Cl)c(Cl)c1)NCCNC(=O)/C=C/c1ccc(Cl)c(Cl)c1` was 20 µM.

Broadly, the IC50 is the concentration that gives 50% inhibition. By inhibition is commonly meant the percentage by which the read-out fell short of the control.
